Measurements as given in ChEMBL document CHEMBL4689842, “EUbOPEN Chemogenomics Library wave 1” (2021).

Tested on: HEK-293T
Assay: Multiplex assay against HEK293T;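 on Population Tubulin-Different-Phenotype (%): share of the cells with healthy nuclei that show this phenotype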
Format: toxicity, cell-based
Details: human
How it was run: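 Live cells were stained at seeding with Hoechst33342, BioTracker Green Microtubule Cytoskeleton Dye, MitoTracker Red and Annexin V Alexa Fluor 680. Following compound addition, they were imaged on a CQ1 microscope at 37°C and 5% CO2 and gated by CellPathfinder machine learning into Hoechst high-intensity objects or normal cells, with normal cells split into healthy, pyknosed or fragmented nuclei and pyknosed cells into mitotic or apoptotic. Tubulin, mitochondrial-mass and membrane-permeability phenotypes are per cents of healthy-nucleus cells.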

[1] = 12 h, 1 µM, compound concentration 1 uM, replicate 1
[2] = 12 h, 1 µM, compound concentration 1 uM, replicate 2
[3] = 12 h, 10 µM, compound concentration 10 uM, replicate 1
[4] = 12 h, 10 µM, compound concentration 10 uM, replicate 2
[5] = 24 h, 1 µM, compound concentration 1 uM, replicate 1
[6] = 24 h, 1 µM, compound concentration 1 uM, replicate 2
[7] = 24 h, 10 µM, compound concentration 10 uM, replicate 1
[8] = 24 h, 10 µM, compound concentration 10 uM, replicate 2
[9] = 48 h, 1 µM, compound concentration 1 uM, replicate 1
[10] = 48 h, 1 µM, compound concentration 1 uM, replicate 2
[11] = 48 h, 10 µM, compound concentration 10 uM, replicate 1
[12] = 48 h, 10 µM, compound concentration 10 uM, replicate 2

`Cc1cc(C)cc(-c2cnc3cc(Cl)c(-c4cccc(O)c4)cc3c2OCCCN)c1` was tested, and the “Population Apoptotic (%)” value [1] was 53%, the “Population Fragmented Nuclei (%)” value [1] was 11% and the “Population Healthy Nuclei (%)” value [1] was 40%. The “Population Hoechst High Intensity Objects (%)” value [1] was 10%, the “Population Membrane Permeable-Phenotype (%)” value [1] was 3% and the “Population Mitochondria Different-Phenotype (%)” value [1] was 95%. The “Population Mitotic Cells (%)” value [1] was 46%, the “Population Normal (%)” value [1] was 89% and the “Population Pyknosed Nuclei (%)” value [1] was 47%. The “Population Tubulin-Different-Phenotype (%)” value [1] was 92%, the “Total Cell Count” value [1] was 349 and the “Population Apoptotic (%)” value [2] was 31%. The “Population Fragmented Nuclei (%)” value [2] was 5%, the “Population Healthy Nuclei (%)” value [2] was 43% and the “Population Hoechst High Intensity Objects (%)” value [2] was 3%. The “Population Membrane Permeable-Phenotype (%)” value [2] was 6%, the “Population Mitochondria Different-Phenotype (%)” value [2] was 66% and the “Population Mitotic Cells (%)” value [2] was 68%. The “Population Normal (%)” value [2] was 96%, the “Population Pyknosed Nuclei (%)” value [2] was 50% and the “Population Tubulin-Different-Phenotype (%)” value [2] was 63%. The “Total Cell Count” value [2] was 251, the “Population Apoptotic (%)” value [3] was 70% and the “Population Fragmented Nuclei (%)” value [3] was 23%. For the same molecule, the “Population Healthy Nuclei (%)” value [3] was 1%, the “Population Hoechst High Intensity Objects (%)” value [3] was 13% and the “Population Membrane Permeable-Phenotype (%)” value [3] was 33%. For the same molecule, the “Population Mitochondria Different-Phenotype (%)” value [3] was 33%, the “Population Mitotic Cells (%)” value [3] was 29% and the “Population Normal (%)” value [3] was 86%. For the same molecule, the “Population Pyknosed Nuclei (%)” value [3] was 74%, the “Population Tubulin-Different-Phenotype (%)” value [3] was 66% and the “Total Cell Count” value [3] was 226. The “Population Apoptotic (%)” value [4] was 90%, the “Population Fragmented Nuclei (%)” value [4] was 5% and the “Population Healthy Nuclei (%)” value [4] was 18%. For the same molecule, the “Population Hoechst High Intensity Objects (%)” value [4] was 3%, the “Population Membrane Permeable-Phenotype (%)” value [4] was 0% and the “Population Mitochondria Different-Phenotype (%)” value [4] was 91%. For the same molecule, the “Population Mitotic Cells (%)” value [4] was 9%, the “Population Normal (%)” value [4] was 96% and the “Population Pyknosed Nuclei (%)” value [4] was 76%. For the same molecule, the “Population Tubulin-Different-Phenotype (%)” value [4] was 97%, the “Total Cell Count” value [4] was 192 and the “Population Apoptotic (%)” value [5] was 53%. The “Population Fragmented Nuclei (%)” value [5] was 15%, the “Population Healthy Nuclei (%)” value [5] was 26% and the “Population Hoechst High Intensity Objects (%)” value [5] was 12%. For the same molecule, the “Population Membrane Permeable-Phenotype (%)” value [5] was 1%, the “Population Mitochondria Different-Phenotype (%)” value [5] was 98% and the “Population Mitotic Cells (%)” value [5] was 46%. For the same molecule, the “Population Normal (%)” value [5] was 87%, the “Population Pyknosed Nuclei (%)” value [5] was 57% and the “Population Tubulin-Different-Phenotype (%)” value [5] was 90%. The “Total Cell Count” value [5] was 358, the “Population Apoptotic (%)” value [6] was 39% and the “Population Fragmented Nuclei (%)” value [6] was 6%. For the same molecule, the “Population Healthy Nuclei (%)” value [6] was 56%, the “Population Hoechst High Intensity Objects (%)” value [6] was 2% and the “Population Mitochondria Different-Phenotype (%)” value [6] was 81%. The “Population Mitotic Cells (%)” value [6] was 60%, the “Population Normal (%)” value [6] was 97% and the “Population Pyknosed Nuclei (%)” value [6] was 36%. For the same molecule, the “Population Tubulin-Different-Phenotype (%)” value [6] was 79%, the “Total Cell Count” value [6] was 296 and the “Population Apoptotic (%)” value [7] was 77%. The “Population Fragmented Nuclei (%)” value [7] was 22%, the “Population Healthy Nuclei (%)” value [7] was 1% and the “Population Hoechst High Intensity Objects (%)” value [7] was 12%. The “Population Membrane Permeable-Phenotype (%)” value [7] was 0%, the “Population Mitochondria Different-Phenotype (%)” value [7] was 66% and the “Population Mitotic Cells (%)” value [7] was 22%. For the same molecule, the “Population Normal (%)” value [7] was 87%, the “Population Pyknosed Nuclei (%)” value [7] was 76% and the “Population Tubulin-Different-Phenotype (%)” value [7] was 66%. For the same molecule, the “Total Cell Count” value [7] was 232, the “Population Apoptotic (%)” value [8] was 94% and the “Population Fragmented Nuclei (%)” value [8] was 6%. The “Population Healthy Nuclei (%)” value [8] was 9%, the “Population Hoechst High Intensity Objects (%)” value [8] was 8% and the “Population Membrane Permeable-Phenotype (%)” value [8] was 6%. The “Population Mitochondria Different-Phenotype (%)” value [8] was 75%, the “Population Mitotic Cells (%)” value [8] was 5% and the “Population Normal (%)” value [8] was 91%. For the same molecule, the “Population Pyknosed Nuclei (%)” value [8] was 83%, the “Population Tubulin-Different-Phenotype (%)” value [8] was 75% and the “Total Cell Count” value [8] was 183. For the same molecule, the “Population Apoptotic (%)” value [9] was 51%, the “Population Fragmented Nuclei (%)” value [9] was 17% and the “Population Healthy Nuclei (%)” value [9] was 13%. The “Population Hoechst High Intensity Objects (%)” value [9] was 18%, the “Population Membrane Permeable-Phenotype (%)” value [9] was 0% and the “Population Mitochondria Different-Phenotype (%)” value [9] was 87%. The “Population Mitotic Cells (%)” value [9] was 48%, the “Population Normal (%)” value [9] was 81% and the “Population Pyknosed Nuclei (%)” value [9] was 68%. The “Population Tubulin-Different-Phenotype (%)” value [9] was 75%, the “Total Cell Count” value [9] was 352 and the “Population Apoptotic (%)” value [10] was 33%. For the same molecule, the “Population Fragmented Nuclei (%)” value [10] was 5%, the “Population Healthy Nuclei (%)” value [10] was 75% and the “Population Hoechst High Intensity Objects (%)” value [10] was 6%. For the same molecule, the “Population Membrane Permeable-Phenotype (%)” value [10] was 3%, the “Population Mitochondria Different-Phenotype (%)” value [10] was 55% and the “Population Mitotic Cells (%)” value [10] was 66%. For the same molecule, the “Population Normal (%)” value [10] was 93%, the “Population Pyknosed Nuclei (%)” value [10] was 19% and the “Population Tubulin-Different-Phenotype (%)” value [10] was 69%. The “Total Cell Count” value [10] was 406, the “Population Apoptotic (%)” value [11] was 80% and the “Population Fragmented Nuclei (%)” value [11] was 27%. For the same molecule, the “Population Healthy Nuclei (%)” value [11] was 1%, the “Population Hoechst High Intensity Objects (%)” value [11] was 16% and the “Population Membrane Permeable-Phenotype (%)” value [11] was 0%. The “Population Mitochondria Different-Phenotype (%)” value [11] was 50%, the “Population Mitotic Cells (%)” value [11] was 19% and the “Population Normal (%)” value [11] was 83%. The “Population Pyknosed Nuclei (%)” value [11] was 71%, the “Population Tubulin-Different-Phenotype (%)” value [11] was 50% and the “Total Cell Count” value [11] was 238. For the same molecule, the “Population Apoptotic (%)” value [12] was 96%, the “Population Fragmented Nuclei (%)” value [12] was 15% and the “Population Healthy Nuclei (%)” value [12] was 14%. For the same molecule, the “Population Hoechst High Intensity Objects (%)” value [12] was 7%, the “Population Membrane Permeable-Phenotype (%)” value [12] was 12% and the “Population Mitochondria Different-Phenotype (%)” value [12] was 79%. For the same molecule, the “Population Mitotic Cells (%)” value [12] was 3%, the “Population Normal (%)” value [12] was 92% and the “Population Pyknosed Nuclei (%)” value [12] was 70%. The “Population Tubulin-Different-Phenotype (%)” value [12] was 83% and the “Total Cell Count” value [12] was 179.
